Results: PMC6771164 (Hepatology Communications, 2019)

Experiments:
[1] = tested on: woodchuck hepatitis virus (WHV); assay: Efficacy study in WHV-positive woodchucks; type: in vivo
How it was run: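 Adult chronically WHV-infected woodchucks of both sexes (serum WHV DNA, WHsAg and WHeAg positive; anti-WHs and anti-WHe negative) stratified into four groups, n = 5. Daily oral nucleoside analogue (0.1 mg/kg/day) or PBS vehicle in diet for 4 weeks. Then 12 weeks adding weekly oral TLR7 agonist (5.0–30.0 mg/kg/week) or carboxymethyl cellulose/tween-80 vehicle. Then 4 weeks daily drug only, followed to week 36. Serum WHsAg and anti-WHs by enzyme immunoassay. WHeAg and anti-WHe by cross-reactive ELISA OD.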

serum IP-10, IL-6, TNF-α = assay: Mouse PD study: serum cytokines after single oral dose; type: in vivo, C57BL/6 mice; conditions: serum at 3 hours
How it was run: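 Female C57BL/6 mice, 7-8 weeks old, given a single oral dose of test compound at 0.3, 3, 30 or 300 mg/kg. Bled at 3 hours. Serum IP-10, IL-6 and TNF-α quantified as pg/mL, reported as mean ± SD.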

[2] = cited from earlier work
[3] = cited from earlier work; remark: listed apart in the source
[4] = mice; cited from earlier work
OAS1 transcript in blood = conditions: woodchuck model; cited from earlier work

Compound	woodchucks with recrudescence of WHV replication after drug withdrawal ([1]; Group 1)	animals with undetectable serum WHeAg during the study ([1]; Group 1, n = 5)	animals with undetectable serum WHsAg during the study ([1]; Group 1, n = 5)	elicitation of anti-WHs antibodies ([1]; monotherapy (Groups 1 and 2))	serum IL-6 level relative to APR002 (serum IP-10, IL-6, TNF-α; high oral doses) [fold]	serum TNF-α level relative to APR002 (serum IP-10, IL-6, TNF-α; high oral doses) [fold]	slope of serum IP-10 dose response (serum IP-10, IL-6, TNF-α; single oral dose 0.3-300 mg/kg)	clearance in human liver microsomes [2]	clearance in mouse liver microsomes [3]	volume of distribution [4]	fold change in blood OAS1 (OAS1 transcript in blood) [fold]
C=C1[C@H](CO)[C@@H](O)C[C@@H]1n1cnc2c(=O)[nH]c(N)nc21 [ETV, entecavir]	all five	five	four	did not occur in any animal	–	–	–	–	–	–	–
CCCCOc1nc(N)c2c(n1)N(Cc1cccc(CN3CCCC3)c1)CC(=O)N2 [GS-9620]	–	–	–	–	> 6	> 4	2.8	fast clearance	fast clearance	high volume of distribution	5
